Measured values from ChEMBL document CHEMBL1157723, “Synthesis and anti-viral activity of azolo-adamantanes against influenza A virus” (Bioorg Med Chem, 2010).
Converted amounts (≈) assume the structure as drawn.

Experiments:
Influenza A virus = assay: Antiviral activity against Influenza A virus (A/Puerto Rico/8/34(H1N1)) infected in MDCK cells assessed as virus yield after 48 hrs end-point dilution method; type: functional, organism-based; details: A/Puerto Rico/8/1934(H1N1)
In short: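 MDCK monolayers were exposed to serial twofold compound dilutions in MEM with 2 mM arginine, 2 mM glutamine and 2 µg/mL trypsin for 1 h at 37 °C, then infected and cultured 48 h at 36 °C. Supernatant was tested by hemagglutination with 1% chicken erythrocytes (1 h, room temperature) and titre by end-point dilution. ED50 is the concentration decreasing virus production […].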

[1] = Selectivity index, ratio of CTD50 for MDCK cells to EC50 for Influenza A virus (A/Puerto Rico/8/34(H1N1)); type: toxicity, cell-based; details: dog, read-out: Selectivity Index
In short: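 Ratio of CTD50 (MDCK, MTT after 48 h) to ED50 (PR8 yield in MDCK by hemagglutination end-point titration after 48 h at 36 °C), both from twofold dilution series.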

MDCK = assay: Cytotoxicity against MDCK cells after 48 hrs by MTT assay; type: cell-based, Canis lupus familiaris; details: dog
In short: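 MDCK cells were grown to monolayer in MEM with 5% fetal calf serum and washed with serum-free MEM. Compounds came from 5 mg/ml DMSO stocks as twofold dilutions of 1000–1 µg/ml in MEM, 48 h at 37 °C. After PBS washes, MTT (0.5 mg/ml) was added for 60 min at 37 °C, the deposit dissolved in DMSO and OD read at 535 nm. CTD50 is the concentration reducing viability 50%.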

Structure (SMILES) | EC50 (Influenza A virus) | selectivity ratio [1] | Activity (MDCK)
Sc1nnnn1-c1ccccc1 | > 200 µg/mL | < 1 | 151 µg/mL
c1ncn(C23CC4CC(CC(C4)C2)C3)n1 | 77 µg/mL (≈ 379 µM) | 5 | 358 µg/mL
Cc1ncn(C23CC4CC(CC(C(C)N)(C4)C2)C3)n1.Cl.Cl (stereo unspecified) | 62 µg/mL | 15 | 960 µg/mL
Cl.NC12CC3CC(C1)CC(n1cnc(Br)n1)(C3)C2 | 111 µg/mL | 6 | 620 µg/mL
Cc1nnn(C23CC4CC(CC(N)(C4)C2)C3)n1.Cl | 13 µg/mL | 16 | 213 µg/mL
c1nnn(C23CC4CC(CC(C4)C2)C3)n1 | 56 µg/mL (≈ 274 µM) | 5 | 253 µg/mL
Cc1nnn(C23CC4CC(CC(C4)C2)C3)n1 | 77 µg/mL (≈ 353 µM) | 7 | 569 µg/mL
CCc1nnn(C23CC4CC(CC(C(C)N)(C4)C2)C3)n1.Cl (stereo unspecified) | 6 µg/mL | 50 | 299 µg/mL
NC1N=NC(Cc2nnn(C34CC5CC(CC(C5)C3)C4)n2)=N1 (stereo unspecified) | 0.09 µg/mL (≈ 0.3 µM) | 2 | 0.18 µg/mL
CC(N)C12CC3CC(C1)CC(n1ncnn1)(C3)C2.Cl (stereo unspecified) | 23 µg/mL | 18 | 423 µg/mL
CCn1n[n+](C23CC4CC(CC(C4)C2)C3)nc1[S-] | 3 µg/mL (≈ 11.3 µM) | 41 | 125 µg/mL
Cl.NC12CC3CC(C1)CC(n1ncnn1)(C3)C2 | 22 µg/mL | 25 | 552 µg/mL
O=C(O)Cc1nnn(C23CC4CC(CC(C4)C2)C3)n1 | 71 µg/mL (≈ 271 µM) | > 7 | > 500 µg/mL
CCOC(=O)Cc1nnn(C23CC4CC(CC(N)(C4)C2)C3)n1.Cl | 18 µg/mL | 7 | 127 µg/mL
CCOC(=O)Cc1nnn(C23CC4CC(CC(C4)C2)C3)n1 | 232 µg/mL (≈ 799 µM) | 4 | > 1000 µg/mL
CCc1nnn(C23CC4CC(CC(N)(C4)C2)C3)n1.Cl | 25 µg/mL | 10 | 262 µg/mL

Structure (SMILES) | EC50 (Influenza A virus) | selectivity ratio [1] | Activity (MDCK)
CC(N)C12CC3CC(CC(C3)C1)C2 (stereo unspecified) [RIMANTADINE] | 5 µg/mL (≈ 27.9 µM) | 12 | 60 µg/mL
Cc1nnn(C23CC4CC(CC(C(C)N)(C4)C2)C3)n1.Cl (stereo unspecified) | 8 µg/mL | 30 | 242 µg/mL
CC(N)C12CC3CC(C1)CC(n1cnc(Cl)n1)(C3)C2.Cl (stereo unspecified) | 15 µg/mL | 9 | 140 µg/mL
O=c1[nH]nnn1-c1ccccc1 | 294 µg/mL (≈ 1810 µM) | 3 | > 1000 µg/mL
O=C(O)c1nn(C23CC4CC(CC(C4)C2)C3)cc1Br | 300 µg/mL (≈ 922 µM) | 1 | 443 µg/mL
CCCCOC(=O)Cc1nnn(C23CC4CC(CC(C4)C2)C3)n1 | > 1 µg/mL | < 1 | < 1 µg/mL
Cc1nn(C23CC4CC(CC(C4)C2)C3)c(C)c1N | 100 µg/mL (≈ 408 µM) | 6 | 600 µg/mL
S=c1[nH]nnn1C12CC3CC(CC(C3)C1)C2 | 15 µg/mL (≈ 63.5 µM) | 11 | 167 µg/mL
OC12CC3CC(C1)CC(N=C=S)(C3)C2 | 150 µg/mL (≈ 717 µM) | > 3 | > 500 µg/mL
O=S(=O)([O-])O.c1ccc(-n2n[n+](C34CC5CC(CC(C5)C3)C4)nc2SC23CC4CC(CC(C4)C2)C3)cc1 | 57 µg/mL | 5 | 289 µg/mL
Cl.NC12CC3CC(C1)CC(n1cncn1)(C3)C2 | 123 µg/mL | 12 | 1489 µg/mL
Clc1ncn(C23CC4CC(CC(C4)C2)C3)n1 | 59 µg/mL (≈ 248 µM) | 10 | 583 µg/mL
CC(N)C12CC3CC(C1)CC(n1cnc([N+](=O)[O-])n1)(C3)C2.Cl (stereo unspecified) | 120 µg/mL | 1 | 131 µg/mL
[S-]c1n[n+](C23CC4CC(CC(C4)C2)C3)nn1-c1ccccc1 | 130 µg/mL (≈ 416 µM) | 2 | 300 µg/mL
c1nnnn1C12CC3CC(CC(C3)C1)C2 | 11 µg/mL (≈ 53.8 µM) | 25 | 281 µg/mL
OC12CC3CC(C1)CC(n1nn[nH]c1=S)(C3)C2 | 8 µg/mL (≈ 31.7 µM) | 18 | 146 µg/mL
